According to ChEMBL document CHEMBL3351464, “Identifying novel selective non-nucleoside DNA methyltransferase 1 inhibitors through docking-based virtual screening” (J Med Chem, 2014):
pIC50, pKd: −log10 of the molar value. Values belong to the compound of their own block, whether it stands above or below them. Calls of active or inactive are those of the source. No cut-off for these calls is given here.

Assays:
[1] = molecular target: T1, DNA (cytosine-5)-methyltransferase 1 (Mus musculus, UniProt P13864); test: Inhibition of N-terminal His6-tagged mouse DNMT1 (731 to 1602 residues) expressed in Escherichia coli BL21 (DE3) incubated for 15 mins before addition of [3H]-SAM and poly(dI-dC).poly(dI-dC) by liquid scintillation counting based radioactive methylation assay
Method in brief: (§1)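 Enzyme was preincubated with compound for 15 min at room temperature, then reacted for 60 min at 37°C. Products were filter-captured, washed and counted by scintillation. IC50 came from a nonlinear dose-response fit; single-point tests used 50 µM.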

[2] = molecular target: T2, Histone-lysine N-methyltransferase EHMT2 (Homo sapiens, UniProt Q96KQ7); test: Inhibition of G9a (unknown origin) incubated for 15 mins before addition of biotinylated peptide H3 (1 to 21) and SAM by methylation assay
T2 sequence (Q96KQ7 whole entry): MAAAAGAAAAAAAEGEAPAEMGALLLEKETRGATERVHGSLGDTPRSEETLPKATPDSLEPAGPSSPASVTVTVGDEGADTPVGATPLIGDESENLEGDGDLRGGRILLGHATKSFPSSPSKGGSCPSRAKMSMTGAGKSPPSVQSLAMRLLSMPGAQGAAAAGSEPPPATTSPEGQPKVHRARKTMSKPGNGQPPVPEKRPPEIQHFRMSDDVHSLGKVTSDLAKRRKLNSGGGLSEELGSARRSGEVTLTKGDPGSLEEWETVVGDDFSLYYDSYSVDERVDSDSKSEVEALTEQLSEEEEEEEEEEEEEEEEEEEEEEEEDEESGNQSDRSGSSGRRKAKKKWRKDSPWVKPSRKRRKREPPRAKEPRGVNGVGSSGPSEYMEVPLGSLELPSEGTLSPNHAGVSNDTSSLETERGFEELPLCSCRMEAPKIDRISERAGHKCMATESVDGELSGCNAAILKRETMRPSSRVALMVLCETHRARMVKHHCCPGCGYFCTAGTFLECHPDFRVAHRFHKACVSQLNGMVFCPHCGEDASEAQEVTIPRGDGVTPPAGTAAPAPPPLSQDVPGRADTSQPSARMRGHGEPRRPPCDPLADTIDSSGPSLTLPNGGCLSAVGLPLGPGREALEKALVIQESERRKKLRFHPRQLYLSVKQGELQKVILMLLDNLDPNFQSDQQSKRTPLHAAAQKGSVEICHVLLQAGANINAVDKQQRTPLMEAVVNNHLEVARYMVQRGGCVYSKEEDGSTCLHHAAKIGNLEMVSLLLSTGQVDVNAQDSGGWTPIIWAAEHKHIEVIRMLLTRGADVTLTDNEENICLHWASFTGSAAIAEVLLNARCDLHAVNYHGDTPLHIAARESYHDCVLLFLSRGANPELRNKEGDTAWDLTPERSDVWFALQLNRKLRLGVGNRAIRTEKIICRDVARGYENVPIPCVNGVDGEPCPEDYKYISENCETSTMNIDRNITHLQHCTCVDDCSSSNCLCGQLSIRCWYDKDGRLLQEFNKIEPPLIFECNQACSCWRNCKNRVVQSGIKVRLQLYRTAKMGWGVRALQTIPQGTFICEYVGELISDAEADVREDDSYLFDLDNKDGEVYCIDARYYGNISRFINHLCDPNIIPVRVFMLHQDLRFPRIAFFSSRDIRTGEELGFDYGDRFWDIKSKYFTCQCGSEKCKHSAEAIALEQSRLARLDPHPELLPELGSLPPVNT
Method in brief: (§2)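 AlphaLISA assays were run in modified Tris pH 9.0 with 100 nM biotinylated H3(1-21) and SAM at Km: MLL1 2 nM enzyme with 2 μM SAM; SUV39H1 3 nM with 20 μM; SET7/9 0.2 nM with 0.22 μM; G9a 0.03 nM with 50 μM. Enzyme and compound were preincubated for 15 min, then reacted for 60 min at room temperature before the beads were added. IC50 came from a nonlinear dose-response fit.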

[3] = molecular target: T1, DNA (cytosine-5)-methyltransferase 1; test: (§3) Binding affinity to N-terminal His6-tagged mouse DNMT1 (731 to 1602 residues) expressed in Escherichia coli BL21 (DE3) by SPR assay
Method in brief: (§4)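 Measured by SPR at 25°C. Purified mouse DNMT1 was amine-coupled to a CM5 chip in 10 mM sodium acetate pH 5.0 and equilibrated overnight in HBS-EP (10 mM HEPES pH 7.4, 150 mM NaCl, 3 mM EDTA, 0.05% P20, 0.1% DMSO). Serially diluted compounds were injected with 120 s contact and 120 s dissociation, and KD was derived by the instrument evaluation software.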

[4] = molecular target: DNA (cytosine-5)-methyltransferase 1 (Mus musculus) (UniProt P13864); test: as §3; method in brief: as §4
[5] = molecular target: Histone-lysine N-methyltransferase 2A (Homo sapiens, UniProt Q03164); test: Inhibition of MLL1 (unknown origin) incubated for 15 mins before addition of biotinylated peptide H3 (1 to 21) and SAM by methylation assay; method in brief: as §2
[6] = molecular target: T3, Histone-lysine N-methyltransferase SUV39H1 (Homo sapiens, UniProt O43463); test: Inhibition of SUV39H1 (unknown origin) incubated for 15 mins before addition of biotinylated peptide H3 (1 to 21) and SAM by methylation assay; method in brief: as §2
T3 sequence (O43463 whole entry): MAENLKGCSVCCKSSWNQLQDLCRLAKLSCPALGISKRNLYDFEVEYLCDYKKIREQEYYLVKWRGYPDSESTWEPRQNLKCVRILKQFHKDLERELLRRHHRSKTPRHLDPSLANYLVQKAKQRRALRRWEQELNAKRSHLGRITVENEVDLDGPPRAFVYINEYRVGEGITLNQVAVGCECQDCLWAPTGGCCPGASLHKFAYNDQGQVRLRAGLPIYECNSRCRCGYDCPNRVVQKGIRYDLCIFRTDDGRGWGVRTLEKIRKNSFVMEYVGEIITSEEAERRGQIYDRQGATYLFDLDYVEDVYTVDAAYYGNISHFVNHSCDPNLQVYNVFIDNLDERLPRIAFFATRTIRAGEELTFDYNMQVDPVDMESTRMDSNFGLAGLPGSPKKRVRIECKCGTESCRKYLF

[7] = Binding affinity to DNA (unknown origin) at 0.0625 to 0.5 mM by ethidium bromide dye based agarose gel electrophoresis method
[8] = molecular target: T4, Histone-lysine N-methyltransferase SETD7 (Homo sapiens, UniProt Q8WTS6); test: Inhibition of SET7/9 (unknown origin) incubated for 15 mins before addition of biotinylated peptide H3 (1 to 21) and SAM by methylation assay; method in brief: as §2
T4 sequence (Q8WTS6 whole entry): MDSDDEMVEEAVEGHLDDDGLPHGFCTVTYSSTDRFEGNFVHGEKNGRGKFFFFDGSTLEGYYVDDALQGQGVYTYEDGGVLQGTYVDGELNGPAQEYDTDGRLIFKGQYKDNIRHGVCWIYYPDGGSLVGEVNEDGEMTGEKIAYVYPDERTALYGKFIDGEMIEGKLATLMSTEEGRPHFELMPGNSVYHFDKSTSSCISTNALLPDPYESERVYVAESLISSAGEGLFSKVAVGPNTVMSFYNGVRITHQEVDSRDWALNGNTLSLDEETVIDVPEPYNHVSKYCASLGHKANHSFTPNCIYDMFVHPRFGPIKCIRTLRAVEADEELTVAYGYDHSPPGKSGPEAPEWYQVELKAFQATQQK

[9] = molecular target: DNA (cytosine-5)-methyltransferase 3B (Homo sapiens, UniProt Q9UBC3); test: Inhibition of DNMT3B (unknown origin) incubated for 15 mins before addition of [3H]-SAM and poly(dI-dC).poly(dI-dC) by liquid scintillation counting based radioactive methylation assay
[10] = molecular target: DNA (cytosine-5)-methyltransferase 3A (Homo sapiens, UniProt Q9Y6K1); test: Inhibition of DNMT3A (unknown origin) incubated for 15 mins before addition of [3H]-SAM and poly(dI-dC).poly(dI-dC) by liquid scintillation counting based radioactive methylation assay
[11] = molecular target: DNA (cytosine-5)-methyltransferase 1 (Mus musculus) (UniProt P13864); test: Inhibition of N-terminal His6-tagged mouse DNMT1 (731 to 1602 residues) at 200 uM expressed in Escherichia coli BL21 (DE3) incubated for 2 hrs using S-adenosylmethionine by ELISA
Method in brief: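 Mouse DNMT1 was purified by HisTrap, SUMO-tag cleavage, heparin and gel filtration. 200 nM enzyme was incubated with 200 μM compound (1% DMSO) and AdoMet in DNMT assay buffer at 37°C for 2 h. Capture and detection antibodies were then applied, followed by developer for 10 min at room temperature. Absorbance was read at 450 nm, with AdoHcy as reference.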

HCT-116 [12] = test: Induction of apoptosis in human HCT116 cells assessed as necrotic cells level at 0.75 uM incubated for 24 hrs by 7-AAD and annexin V staining-based flow cytometry (reference value: 0.7%); type: functional
HCT-116 [13] = test: Induction of apoptosis in human HCT116 cells assessed as early apoptotic cells level at 1.5 uM incubated for 24 hrs by 7-AAD and annexin V staining-based flow cytometry (reference value: 4%); type: functional
HCT-116 [14] = test: Induction of apoptosis in human HCT116 cells assessed as viable cells at 3 uM incubated for 24 hrs by 7-AAD and annexin V staining-based flow cytometry (reference value: 92.2%); type: functional; details: HCT-116, 24 h, read-out: Activity
HCT-116 [15] = test: Induction of apoptosis in human HCT116 cells assessed as early apoptotic cells level at 0.75 uM incubated for 24 hrs by 7-AAD and annexin V staining-based flow cytometry (reference value: 4%); type: functional
HCT-116 [16] = test: Induction of apoptosis in human HCT116 cells assessed as necrotic cells level at 3 uM incubated for 24 hrs by 7-AAD and annexin V staining-based flow cytometry (reference value: 0.7%); type: functional
HCT-116 [17] = test: Induction of apoptosis in human HCT116 cells assessed as late apoptotic cells level at 0.75 uM incubated for 24 hrs by 7-AAD and annexin V staining-based flow cytometry (reference value: 3.1%); type: functional
HCT-116 [18] = test: Induction of apoptosis in human HCT116 cells assessed as necrotic cells level at 1.5 uM incubated for 24 hrs by 7-AAD and annexin V staining-based flow cytometry (reference value: 0.7%); type: functional
HCT-116 [19] = test: Induction of apoptosis in human HCT116 cells incubated for 24 hrs by 7-AAD and annexin V staining-based flow cytometry; type: functional, cell-based
HCT-116 [20] = test: Induction of apoptosis in human HCT116 cells assessed as late apoptotic cells level at 3 uM incubated for 24 hrs by 7-AAD and annexin V staining-based flow cytometry (reference value: 3.1%); type: functional
HCT-116 [21] = test: Induction of apoptosis in human HCT116 cells assessed as viable cells at 1.5 uM incubated for 24 hrs by 7-AAD and annexin V staining-based flow cytometry (reference value: 92.2%); type: functional; details: HCT-116, 24 h, read-out: Activity
[22] = molecular target: DNA (cytosine-5)-methyltransferase 1 (Mus musculus) (UniProt P13864); test: Inhibition of N-terminal His6-tagged mouse DNMT1 (731 to 1602 residues) expressed in Escherichia coli BL21 (DE3) at 50 uM incubated for 15 mins before addition of [3H]-SAM and poly(dI-dC).poly(dI-dC) by liquid scintillation counting based radioactive methylation assay; method in brief: as §1
HCT-116 [23] = test: Induction of apoptosis in human HCT116 cells assessed as early apoptotic cells level at 3 uM incubated for 24 hrs by 7-AAD and annexin V staining-based flow cytometry (reference value: 4%); type: functional
HCT-116 [24] = test: Induction of apoptosis in human HCT116 cells assessed as late apoptotic cells level at 1.5 uM incubated for 24 hrs by 7-AAD and annexin V staining-based flow cytometry (reference value: 3.1%); type: functional
HCT-116 [25] = test: Induction of apoptosis in human HCT116 cells assessed as viable cells at 0.75 uM incubated for 24 hrs by 7-AAD and annexin V staining-based flow cytometry (reference value: 92.2%); type: functional; details: HCT-116, 24 h, read-out: Activity

T1 sequence (P13864 whole entry, the tested form may be a part): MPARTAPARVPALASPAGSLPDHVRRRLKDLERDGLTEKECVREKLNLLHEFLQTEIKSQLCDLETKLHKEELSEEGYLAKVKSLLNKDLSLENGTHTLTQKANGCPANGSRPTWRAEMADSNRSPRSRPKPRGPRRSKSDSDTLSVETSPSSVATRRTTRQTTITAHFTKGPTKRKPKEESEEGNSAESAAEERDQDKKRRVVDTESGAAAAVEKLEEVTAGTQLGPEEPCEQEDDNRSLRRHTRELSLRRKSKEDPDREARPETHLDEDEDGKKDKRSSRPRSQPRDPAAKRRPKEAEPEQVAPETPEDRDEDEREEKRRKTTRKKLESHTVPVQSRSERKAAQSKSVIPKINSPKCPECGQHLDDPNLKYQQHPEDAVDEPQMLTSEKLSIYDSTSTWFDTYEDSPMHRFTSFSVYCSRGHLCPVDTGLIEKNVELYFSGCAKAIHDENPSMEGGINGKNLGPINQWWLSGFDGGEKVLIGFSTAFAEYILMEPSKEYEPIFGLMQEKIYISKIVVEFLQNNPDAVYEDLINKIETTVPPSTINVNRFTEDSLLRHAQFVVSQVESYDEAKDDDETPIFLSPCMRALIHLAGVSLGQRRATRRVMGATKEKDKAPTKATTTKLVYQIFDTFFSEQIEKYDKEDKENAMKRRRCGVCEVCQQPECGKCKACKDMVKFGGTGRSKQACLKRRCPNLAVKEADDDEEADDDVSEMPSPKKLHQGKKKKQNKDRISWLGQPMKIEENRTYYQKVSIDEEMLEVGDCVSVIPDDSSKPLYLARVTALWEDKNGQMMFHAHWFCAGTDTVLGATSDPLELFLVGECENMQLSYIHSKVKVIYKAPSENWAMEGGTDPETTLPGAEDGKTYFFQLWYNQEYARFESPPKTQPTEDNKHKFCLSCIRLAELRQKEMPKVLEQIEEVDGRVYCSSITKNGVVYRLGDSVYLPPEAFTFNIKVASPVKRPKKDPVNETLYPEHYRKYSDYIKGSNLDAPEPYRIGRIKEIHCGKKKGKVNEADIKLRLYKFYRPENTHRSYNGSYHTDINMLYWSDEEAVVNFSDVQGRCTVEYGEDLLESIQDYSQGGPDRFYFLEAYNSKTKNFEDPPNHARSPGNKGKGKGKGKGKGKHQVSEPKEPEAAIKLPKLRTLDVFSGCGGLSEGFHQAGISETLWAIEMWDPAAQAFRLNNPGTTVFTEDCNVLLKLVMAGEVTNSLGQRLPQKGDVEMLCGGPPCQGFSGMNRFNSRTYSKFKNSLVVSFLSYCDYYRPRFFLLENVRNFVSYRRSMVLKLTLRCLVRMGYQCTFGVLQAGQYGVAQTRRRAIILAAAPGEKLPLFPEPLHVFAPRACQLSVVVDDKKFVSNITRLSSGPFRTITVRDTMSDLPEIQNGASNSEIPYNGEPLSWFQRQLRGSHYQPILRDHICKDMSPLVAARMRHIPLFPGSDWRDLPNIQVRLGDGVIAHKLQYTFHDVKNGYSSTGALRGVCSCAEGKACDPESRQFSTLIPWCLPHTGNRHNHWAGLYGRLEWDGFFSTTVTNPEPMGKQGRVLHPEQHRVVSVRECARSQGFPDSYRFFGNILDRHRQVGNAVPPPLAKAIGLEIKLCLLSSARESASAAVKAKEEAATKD
Sequence of DNA (cytosine-5)-methyltransferase 1 (Mus musculus) (P13864 whole entry, the tested form may be a part): as above
Sequence of DNA (cytosine-5)-methyltransferase 3A (Q9Y6K1 whole entry, looked up, the tested form may be a part): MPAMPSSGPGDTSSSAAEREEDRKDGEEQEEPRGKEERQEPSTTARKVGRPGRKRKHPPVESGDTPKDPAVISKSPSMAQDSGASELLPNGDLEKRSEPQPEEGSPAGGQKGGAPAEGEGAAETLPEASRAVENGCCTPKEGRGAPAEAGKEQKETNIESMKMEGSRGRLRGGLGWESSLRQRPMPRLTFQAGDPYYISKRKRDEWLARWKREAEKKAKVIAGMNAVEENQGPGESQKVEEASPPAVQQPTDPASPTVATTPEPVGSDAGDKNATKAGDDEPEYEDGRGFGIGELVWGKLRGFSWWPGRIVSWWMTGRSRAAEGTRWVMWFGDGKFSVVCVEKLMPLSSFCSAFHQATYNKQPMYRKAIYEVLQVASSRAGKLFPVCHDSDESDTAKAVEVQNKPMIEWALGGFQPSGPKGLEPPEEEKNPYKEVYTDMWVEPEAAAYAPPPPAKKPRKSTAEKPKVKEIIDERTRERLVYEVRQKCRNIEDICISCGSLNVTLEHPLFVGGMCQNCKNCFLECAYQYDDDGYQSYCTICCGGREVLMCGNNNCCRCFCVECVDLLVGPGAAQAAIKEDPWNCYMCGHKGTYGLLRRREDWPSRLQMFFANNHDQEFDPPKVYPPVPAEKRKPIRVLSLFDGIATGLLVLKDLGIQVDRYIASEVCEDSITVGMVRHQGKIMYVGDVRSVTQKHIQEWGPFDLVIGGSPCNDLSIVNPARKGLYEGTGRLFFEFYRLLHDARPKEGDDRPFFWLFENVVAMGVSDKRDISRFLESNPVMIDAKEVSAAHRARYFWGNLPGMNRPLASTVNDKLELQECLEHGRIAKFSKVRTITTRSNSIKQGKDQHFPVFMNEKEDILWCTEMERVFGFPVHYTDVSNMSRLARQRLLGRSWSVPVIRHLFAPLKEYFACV

pIC50 [1]: 4.99
pIC50 [2]: < 3.82
pKd [3]: 5.96
Activity [4]: Dose-dependent effect
pIC50 [5]: < 3.82
pIC50 [6]: < 3.82
Activity [7]: inactive
pIC50 [8]: < 3.82
pIC50 [9]: < 3.70
pIC50 [10]: < 3.70
inhibition [11]: > 60%
SMILES: OC(CNCCc1c[nH]c2ccccc12)Cn1c2ccccc2c2ccccc21 (racemic)

pIC50 [1]: 5.77
pKd [3]: 6.04
Activity [4]: Dose-dependent effect
inhibition [22]: 102%
Activity [7]: inactive
SMILES: CC(C)NCC(O)COC(Cn1c2ccccc2c2ccccc21)Cn1c2ccccc2c2ccccc21 (racemic)
Activity (HCT-116 [12]): 0.3%
Activity (HCT-116 [13]): 12.5%
viability at 3 µM (HCT-116 [14]): 27.5%
Activity (HCT-116 [15]): 4.6%
Activity (HCT-116 [16]): 2.6%
Activity (HCT-116 [17]): 4%
Activity (HCT-116 [18]): 0.7%
Activity (HCT-116 [19]): Dose-dependent effect
Activity (HCT-116 [20]): 27.2%
viability at 1.5 µM (HCT-116 [21]): 76%
Activity (HCT-116 [23]): 42.7%
Activity (HCT-116 [24]): 10.8%
viability at 0.75 µM (HCT-116 [25]): 91.1%
